Laboratory results as given in ChEMBL document CHEMBL4513216, “Probing the Open Global Health Chemical Diversity Library for Multistage-Active Starting Points for Next-Generation Antimalarials” (ACS Infect Dis, 2020).

Test: Toxicity liver stage against HepG2, at 10uM
Type: cell-based
Parameters: test concentration 10 uM, cell line HepG2-A16-CD81EGFP
Settings: human, HepG2-A16-CD81EGFP cells; read-out: INHIBITION
Outline: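 Uninfected HepG2-A16-CD81EGFP cells, 3 × 10^3 per well, 1536-well, plated on prespotted compound at 10 μM final, parasite-free screening media added to match infected plates; puromycin 10 μM positive, DMSO 0.5% negative; run in parallel with 48 h PbLuc assay at 37 °C, 5% CO2; viability by CellTiter-Glo luminescence, normalized to controls.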
Work on `CN(C)S(=O)(=O)N1C[C@H]2CC[C@@H](C1)N(Cc1ccc3c(c1)OCCO3)C2` yielded a cytotoxicity at 10 µM of 4.52%. With `Cc1cc(C(=O)NCc2cccnc2N2CCc3ccccc3C2)[nH]n1` the cytotoxicity at 10 µM was 14.4%. `O=C(NC1CCCN(c2ccccc2F)C1)c1ccon1` (centres undefined) gave a cytotoxicity at 10 µM of -6.43%. `CN(C)S(=O)(=O)N1C[C@@H]2COC[C@]2(COc2ccccn2)C1` showed a cytotoxicity at 10 µM of 0.705%. `CC(O)CN1CCN(C(=O)c2cn(-c3ccccc3Cl)nn2)CC1` (centres undefined) showed a cytotoxicity at 10 µM of 0.361%. With `CN1CCO[C@@H]2CN(C(=O)NCc3ccccc3)CC[C@@H]2C1` the cytotoxicity at 10 µM was -104%. `Cc1nn(C)c(N2CCOCC2)c1CNC(c1cccs1)C(C)C` (centres undefined) gave a cytotoxicity at 10 µM of -2.53%. Work on `Cc1ccc(NC(=O)Nc2c(O)c3ccccc3oc2=O)cc1C` yielded a cytotoxicity at 10 µM of 5.89%. `O=C(NCc1ccccn1)[C@@]12CCO[C@@H]1CCN(C1CCCC1)C2` gave a cytotoxicity at 10 µM of -105%. In the case of `O=C(N1CCC(O)(C(F)(F)F)C1)C1(c2ccc(Cl)cc2)CC1` (centres undefined), the cytotoxicity at 10 µM is reported as 9.64%. Work on `CCN(C(C)=O)C1CCN(c2nccc(C3CCCC3)n2)C1` (centres undefined) yielded a cytotoxicity at 10 µM of -5.35%. Molecule `COc1cccc2c1ccn2CC(=O)N1CCCC(C(=O)O)C1` (centres undefined) has a cytotoxicity at 10 µM of 6.28%. Molecule `CN1CCN([C@@H]2CCN(CC3=Cc4cc(Cl)ccc4OC3)C[C@H]2O)CC1` has a cytotoxicity at 10 µM of -5.87%. With `CN(C)c1ncc(-c2cc(C(=O)NCCC#N)n(CC3CC3)c2)cn1` the cytotoxicity at 10 µM was 1.29%. For `O=C(O)CNc1cc(-c2cc(C(=O)NC3CC3)ccn2)c2cc[nH]c2n1`, the cytotoxicity at 10 µM was -5.2%. For `CCn1cc(NC(=O)C(C)n2ncc(Cl)c2C)c(C(=O)NCC(C)C)n1` (centres undefined), the cytotoxicity at 10 µM was 0.557%. Molecule `Cc1ccc(-c2nc(CN(Cc3cccs3)C3CCS(=O)(=O)C3)cs2)o1` (centres undefined) has a cytotoxicity at 10 µM of 11.4%. Molecule `CCSc1ccccc1C(=O)N1CCC(S(=O)(=O)c2nncn2C)CC1` has a cytotoxicity at 10 µM of 0.595%. For `CCN(CCCNC(=O)Nc1ccccc1C(C)C)S(C)(=O)=O`, the cytotoxicity at 10 µM was -0.132%. `FC(F)(F)Cn1ccnc1CN1CCCC1c1noc(C2CC2)n1` (centres undefined) showed a cytotoxicity at 10 µM of 1.78%. `CO[C@H]1CN(C(=O)c2cn3cc(C)ccc3n2)CC[C@@]12CCCO2` showed a cytotoxicity at 10 µM of 3.6%. With `OCCc1ncnn1Cc1cccc(Cl)c1` the cytotoxicity at 10 µM was 18.2%. Work on `CC(C)OCCCNC(=O)C1CCC(=O)N(C2CCCC2)C1` (centres undefined) yielded a cytotoxicity at 10 µM of -5.92%. With `Cc1ccc(NC(C)C(=O)NCc2cccs2)cc1C` (centres undefined) the cytotoxicity at 10 µM was -16.4%. For `COc1cc(OC)cc(-n2ccnc2-c2cc3n(n2)CCNC3)c1`, the cytotoxicity at 10 µM was -12.2%. `CC1CN(C(=O)C2(c3ccc(F)cc3F)CCOCC2)CCO1` (centres undefined) gave a cytotoxicity at 10 µM of -4.84%. With `O=C(CC1CC1)N1CCC2(CCCN(CCOc3ccccc3)C2)C1` (centres undefined) the cytotoxicity at 10 µM was -0.861%. Work on `Cc1nnc(NC(=O)CN(C)CC2CCCN2c2cccnn2)s1` (centres undefined) yielded a cytotoxicity at 10 µM of -15%. For `O=C(CSc1nnc(N2CCNCC2)s1)Nc1ccccc1`, the cytotoxicity at 10 µM was 2.84%. Work on `Cc1ccsc1CNCC1CCCN1c1cccnn1` (centres undefined) yielded a cytotoxicity at 10 µM of -4.48%. With `COc1ccc(C(CC(=O)O)NC(=O)c2cc(C)on2)cc1` (centres undefined) the cytotoxicity at 10 µM was 5.12%. Molecule `COCC(=O)N(Cc1cccc(C)c1)Cc1ccccc1OC` has a cytotoxicity at 10 µM of -51.4%. `C=c1occc1=C1NN=C2SC(C#N)C(N)=NN21` (centres undefined) gave a cytotoxicity at 10 µM of 0.331%. `O=C(C1CCCCC1)N1CCC2(CCCN2CC2CC2)CC1` gave a cytotoxicity at 10 µM of 3.56%. `CC(C(=O)NC1CC1)S(=O)(=O)Cc1noc(C(C)(C)C)n1` (centres undefined) gave a cytotoxicity at 10 µM of 9.42%. Work on `Cc1noc(CCCC(=O)NCCc2cc3ccccc3[nH]2)n1` yielded a cytotoxicity at 10 µM of 1.38%. `CNC(=O)[C@@H]1C[C@@H](N)CN1C(=O)CCSCc1ccc(F)cc1` showed a cytotoxicity at 10 µM of -17.6%. For `O=C(CNc1cc(-c2ccccc2)nc2ccnn12)NC1CC1`, the cytotoxicity at 10 µM was -10.5%. Molecule `O=C(NCCCN1CCCCCC1=O)c1n[nH]c(=O)c2ccccc12` has a cytotoxicity at 10 µM of -12.3%. `Cc1ccc(N2CCN(C(=O)CN3C[C@H]4CC[C@@H]3C4)CC2=O)cc1` gave a cytotoxicity at 10 µM of -1.41%. In the case of `C=Cn1ncc(CN2C[C@@H]3CCCN3C[C@H]2CCSC)c1C`, the cytotoxicity at 10 µM is reported as -4.12%. For `c1ccc(CN2CCCC2Cn2cncn2)nc1` (centres undefined), the cytotoxicity at 10 µM was -10.8%. Work on `O=c1c(=CS(=O)(=O)Nc2ccc(Cl)cc2)[nH]c(=O)n2cccc12` yielded a cytotoxicity at 10 µM of -7.67%. Work on `CCCc1nc(C)c(CNc2nc(C)nc3oc(C)nc23)s1` yielded a cytotoxicity at 10 µM of -44.6%. For `COc1ccc(OCC(=O)NC(C)c2ccccc2)c(C(=O)O)c1` (centres undefined), the cytotoxicity at 10 µM was 2.4%. For `Cc1noc(C2CCCN(C(=O)c3ccc(Br)cc3F)C2)n1` (centres undefined), the cytotoxicity at 10 µM was -8.06%. `Cn1cc(CNC2CCC(O)CC2)c(-c2cc3ccccc3o2)n1` (centres undefined) showed a cytotoxicity at 10 µM of -48%. `CNC(=O)CN1CCc2c(CNc3nccs3)n[nH]c2C1` showed a cytotoxicity at 10 µM of 3.25%. `O=C(c1ccco1)N1C[C@H]2CCCN(Cc3ccc(F)cc3)[C@H]2C1` showed a cytotoxicity at 10 µM of 0.255%. `COC(=O)c1ccc(C2SCC(=O)Nc3c2cnn3C2CCCC2)cc1` (centres undefined) showed a cytotoxicity at 10 µM of 1.9%. `COCCN(C)CC(=O)N1C[C@@H](C)[C@](O)(C(C)C)C1` gave a cytotoxicity at 10 µM of 4.9%. `COCCN1C[C@@H]2CC[C@H]1CN(C(=O)CCn1cc(Cl)cn1)C2` showed a cytotoxicity at 10 µM of 7.62%. With `COCCN1CCCC2(CCN(C(=O)c3cnc(O)cn3)C2)C1=O` (centres undefined) the cytotoxicity at 10 µM was 0.0942%. In the case of `CS(=O)(=O)c1cnc(C2CCCC2)nc1C1CCCNC1` (centres undefined), the cytotoxicity at 10 µM is reported as -6.35%.
